# The entries come from a sample that favours hits as a whole.
# HCT116 PTEN-null: suppresses growth of cells with PTEN deletion; AID 827; viability, % at 10 µM; 1.2% of 140,000 active; HCT116 PTEN-null viability, CellTiter-Glo, 60 h; active compounds read low;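 active = viability at or below a set limit, 4 SD under the median of all tested compounds, cut at about 3.7% in these data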;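 also: PTEN knockout HCT116 line with beta catenin targeted HCT116 as companion control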
# Fibroblast inh: blocks proliferation of human lung fibroblasts; LL 47 human lung fibroblast viability, ATP luminescence; active compounds read low; viability, % at 10 µM; 1.1% of 85,000 active;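 active = viability at or below 50% in the single dose screen; inactive = viability above 50%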;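 also: compound exposure lasted 72 h before the ATP readout; 100% = median luminescence of untreated cell-only wells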
#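 Assay system: human lung fibroblast line LL 47, low passage. Input: 1,150 fibroblasts seeded per well. Times: overnight cell rest, 72 h compound treatment at 37 °C. Evaluation: % viability of median cell-only signal. Technique: luminescent ATP detection, CellTiter-Glo. Control set: cell-only wells, no compound.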
# H69AR growth 86K: growth inhibitors of human H69AR lung tumor cells | H69AR lung tumor viability, ATP luminescence, 72 h; active compounds read low | viability, % at 10 µM | 6% of 85,000 active;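 active = viability at or below 40%; inactive = viability above 40%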;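 also: multidrug resistant small cell line overexpressing MRP-1 efflux transporter; 100% = mean luminescence of untreated control wells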
# HUVEC inhibit: blocks proliferation of human endothelial cells; HUVEC proliferation, CellTiter-Glo luminescence, 72 h; active compounds read low; viability, % at 10 µM (by protocol); 1.1% of 86,000 active;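 active = viability at or below 30%; inactive = viability above 30%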;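 also: 100% = median luminescence of DMSO-only cell control wells on each plate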
# bCat KO growth: beta-catenin-lacking colon tumor cell growth suppression; HCT116 beta-catenin knockout viability, CellTiter-Glo, 60 h; active compounds read low; viability, % at 10 µM; 1.5% of 140,000 active; AID 818;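 active = viability at or under a set limit, the compound median less 4 SD, cut at about 6% in these data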;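 also: 0% = Hyamine 1622 control at 20 µM and 100% = untreated cell control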
# * marks the source's active call; other numbers are inactive results; . = not tested or not shown.
SMILES,HCT116 PTEN-null,Fibroblast inh,H69AR growth 86K,HUVEC inhibit,bCat KO growth
O=C(c1cccc2ccccc12)n1nnc2ccccc21,.,99,6.5*,66,.
COc1cc(-c2nc(-c3ccccc3)c(-c3ccc(F)cc3)[nH]2)cc2c1OCO2,76,.,.,.,68
Cc1ccc(NC(=O)CSc2ccc3nnc(CCNC(=O)c4ccccc4)n3n2)c(C)c1,93,.,.,.,99
Cc1cccc2sc(NNC(=O)c3cc(-c4cccs4)nc4ccccc34)nc12,6,.,.,.,2.3*
CCc1ccc(N(CC(=O)Nc2nc3ccc(C)cc3s2)S(=O)(=O)c2c(C)noc2C)cc1,23,98,3.3*,50,28
Cc1cccnc1Nc1nc(-c2ccccn2)cs1,0.8*,3.2*,0.4*,16*,0.7*
COc1ccc(-n2c(N)c(-c3nc4ccccc4n3C)sc2=S)cc1,63,.,.,.,64
Cc1cc(C)c2c(N)c3cccc(C)c3nc2n1,2.5*,.,.,.,2.5*
OCCN1CCN(c2nc(-c3ccccc3)nc3c2oc2ccccc23)CC1,16,20*,24*,12*,11
CCOc1ccc(CNC(=O)CCc2cn(Cc3ccccc3)c3ccccc23)cc1,82,.,.,.,81
O=C(CSc1ncnc2c1oc1ccccc12)Nc1cccc(C(F)(F)F)c1,97,95,17*,45,84
COC(=O)/C=c1\sc2ncnn2c1=O,104,98,7.9*,97,95
C/C(=N\NC(=O)c1c(Br)c(C)nn1C)c1ccc(NC(=O)C(C)Oc2ccc(Cl)cc2C)cc1 (configuration not stated),1.4*,.,.,.,0.9*
O=C(COc1cccnc1[N+](=O)[O-])Nc1ccc2c(c1)OC(F)(F)O2,103,.,.,.,93
C/C(=N\Nc1nc(Cl)c(Cl)cc1Cl)c1ccc(S(=O)(=O)NCc2ccco2)cc1,16,.,.,.,25
CCCC1=NN(c2ccc([N+](=O)[O-])cc2)C(=O)/C1=C\N(C)C,98,.,.,.,102
COc1ccc2c(c1)c(CCN1C(=O)c3ccccc3C1=O)cn2C(=O)c1ccco1,88,80,50,26*,91
CCOC(=O)c1c(NC(=O)c2cc3n(n2)C(C(F)(F)F)CC(c2cccs2)N3)sc(C)c1C (configuration not stated),1.0*,.,.,.,1.5*
[O-][n+]1onc2c1CCc1c-2nn(-c2ccccc2Cl)[n+]1[O-],2.0*,56,.,63,2.5*
COc1cc(C(=O)Nc2cc(-c3ccccc3)[nH]n2)cc(OC)c1OC,48,83,25*,64,67
CC(=O)n1c(Cl)c(NC(=O)CCl)c2ccccc21,33,64,1.5*,92,33
CCOC(=O)N1CCN(C(=O)c2ccc(NS(C)(=O)=O)cc2)CC1,87,104,97,98,79
CCN(C(=O)CN(C)Cc1cccc(Cl)c1Cl)c1c(N)n(Cc2ccccc2)c(=O)[nH]c1=O,80,.,.,.,81
CCC(C)NC(=O)CSc1nc2ccc(N3CCOCC3)cc2c(=O)n1CCc1ccccc1 (configuration not stated),93,97,38*,83,81
COc1ccccc1N1CCN(c2nc(C)nc3c2oc2ccccc23)CC1,20,53,41,43,17
SMILES,HCT116 PTEN-null,Fibroblast inh,H69AR growth 86K,HUVEC inhibit,bCat KO growth
O=[N+]([O-])c1cc2c(cc1/C=N/Nc1nc(N3CCCC3)nc(N3CCCC3)n1)OCO2,92,.,.,.,89
CCOC(=O)COc1cccc2c(=O)n(CC(=O)NCc3ccc4c(c3)OCO4)ccc12,19,63,26*,56,20
CC(=O)C1=C(c2ccc(Br)cc2)C(=O)c2ccccc2C1=O,1.4*,.,.,.,1.6*
O=C(Cn1nnc(-c2ccccc2)n1)OCc1ccccc1,104,.,.,.,91
N#Cc1cc(C(=O)c2cc(Br)ccc2O)cn(C2CCCCC2)c1=O,44,93,13*,98,49
COc1ccc(C(=O)NNC(=O)CN2CCC(n3nnc4cc(F)ccc43)CC2)cc1,100,.,.,.,83
O=C(/C(=C/O)N=Nc1ccc(Cl)cc1)c1ccncc1,0.8*,.,.,.,0.6*
O=C(CCC1CCCCC1)NNC(=O)NC12CC3CC(CC(C3)C1)C2,101,.,.,.,93
Cc1ccc(C(=O)Oc2ccc(Cl)c3cccnc23)cc1[N+](=O)[O-],10,.,.,.,4.5*
COc1ccccc1NS(=O)(=O)c1cccc(NC(=O)Nc2cccc(Cl)c2)c1,6,.,.,.,3.9*
CCOC(=O)c1c(NC(=O)CSc2nnc(C)s2)sc2c1CCC(C)C2 (configuration not stated),82,95,44,94,79
Cc1c(Cl)cccc1Nc1nc(N)nc(CSCCO)n1,97,102,4.3*,89,96
CCc1nnc(NS(=O)(=O)c2ccc(NC(=S)NC(=O)/C=C/c3ccc(C(C)C)cc3)cc2)s1,94,.,.,.,92
Cc1ccc(-n2ncc3c(=O)[nH]c(SCC(=O)N4CCCc5ccccc54)nc32)cc1,92,95,32*,80,87
COc1ccc(N(C(=O)c2ccccc2C)S(=O)(=O)c2cccs2)cc1,14,.,.,.,13
O=C(Nc1ccccc1)Nc1ccc(S(=O)(=O)N2CCCCC2)cc1,33,93,13*,48,59
CCOc1ccc2nc(Cl)c(/C=C/C(=O)c3ccco3)cc2c1,6,93,8.9*,77,14
CC(=O)N1[C@H](Cc2ccccc2)C=C[C@]1(C)C(=O)NCc1ccccn1,95,.,.,.,97
O=c1[nH]c(NCc2ccco2)nnc1Cc1ccccc1Cl,37,77,30*,48,30
CCCC(=O)NC(c1ccc2c(c1)OCO2)c1cc(Cl)c2cccnc2c1O (configuration not stated),5,.,.,.,4.1*
CC1(C)CN(c2ccccc2)N(Cc2ccc(F)cc2)C1=O,87,.,.,.,81
Cc1nc(SCC(=O)Nc2ccccc2)c2oc3ccccc3c2n1,94,91,12*,47,87
COc1cc2c(C(=O)N3CCN(c4ccccc4)CC3)c(C)oc2cc1Br,65,97,23*,87,64
CN(C)c1nc(-c2ccccn2)nnc1-c1ccccc1,14,13*,53,11*,13
Cc1ccc(C(NC(=O)C(C)C)c2cc([N+](=O)[O-])c3cccnc3c2O)cc1 (configuration not stated),11,.,.,.,9
SMILES,HCT116 PTEN-null,Fibroblast inh,H69AR growth 86K,HUVEC inhibit,bCat KO growth
COc1ccc(NC(=S)N2CCN(C(=O)C3CCCO3)CC2)c(OC)c1 (configuration not stated),96,.,.,.,94
O=C(NCc1ccco1)c1ccc(CNc2c(N3CCCCC3)c(=O)c2=O)cc1,100,.,.,.,96
CC(C)[C@H](NC(=O)NCCc1ccc(F)cc1)C(=O)O,12,96,92,103,11
COc1ccc(-c2cc(=O)n(-c3nc4ccccc4[nH]3)[nH]2)cc1,83,61,40*,10*,95
COc1cccc(-c2nnc(NC(=O)c3ccc4ncsc4c3)o2)c1,25,.,.,.,22
Cc1ccc(-c2nc(SCC(=O)NCC3CCCO3)c(-c3ccccc3)[nH]2)cc1 (configuration not stated),80,.,.,.,77
O=C(NCc1ccco1)c1ccccc1NS(=O)(=O)c1ccc(Br)s1,79,98,105,57,74
COC(=O)c1ccc(C(=O)OC)c(NC(=S)N2CCCC(C)C2)c1 (configuration not stated),104,.,.,.,103

# Bioassay records from PubChem.
